Calls of active or inactive are those of the source. No cut-off for these calls is given here.
Experiments:
[1] = biological target: T1, Cyclooxygenase (Bos taurus) (UniProt O62664+O62698); test: Inhibition of cyclooxygenase activity in bovine seminal vesicles assessed as arachodonic acid dependent formation of adenochrome from L-epinephrine at 500 uM; format: protein assay
Summary of the method: (§1)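 Prostaglandin synthetase from a crude freeze-dried beef seminal vesicle powder, 6.7 mg/mL per assay, solubilized with 0.05% Triton X-100. Activity measured as arachidonic acid dependent adrenochrome formation from L-epinephrine (Takeguchi–Sih method, minor modification). Highest test concentration 5×10^-4 M; indomethacin 2×10^-5 M as reference.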

[2] = tested on: Platelet; test: Inhibition of 500 uM arachidonate-induced platelet aggregation in human platelet-rich plasma at 10 uM by turbidometric method; format: functional
Summary of the method: (§2)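 Citrated human PRP from normal donors (no aspirin for 48 h), centrifuged at 164g to remove red cells, kept at 25 °C. Reagents added as 10 μL per 1 mL PRP. Inhibitor held at 10^-5 M while arachidonate concentration varied. Turbidometric (Born) aggregation at 37 °C over 3 min; % inhibition from a single blood sample, representative of several determinations.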

[3] = tested on: Platelet; test: Inhibition of 400 uM arachidonate-induced platelet aggregation in human platelet-rich plasma at 10 uM by turbidometric method; format: functional; summary of the method: as §2
[4] = tested on: Platelet; test: Inhibition of 300 uM arachidonate-induced platelet aggregation in human platelet-rich plasma at 10 uM by turbidometric method; format: functional; summary of the method: as §2
[5] = biological target: T1, Cyclooxygenase (Bos taurus); test: Inhibition of cyclooxygenase activity in bovine seminal vesicles assessed as arachodonic acid dependent formation of adenochrome from L-epinephrine at concentration of one order of magnitude greater than that necessary for 100% inhibition of platelet aggregation; summary of the method: as §1
[6] = tested on: Platelet; test: Inhibition of ADP-induced primary platelet aggregation in aspirin-treated human platelet-rich plasma at 100 uM after 2 mins by turbidometric method; format: functional
Summary of the method: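 PRP from donors free of aspirin for 48 h, centrifuged at 164g and held at 25 °C, then incubated 15 min with aspirin (1 mg/mL). Test agent (100 μM) added 2 min before 10 μM ADP. Primary aggregation compared with aspirin alone, read turbidometrically (Born) at 37 °C over 3 min.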

[7] = biological target: T1, Cyclooxygenase (Bos taurus); test: Inhibition of cyclooxygenase activity in bovine seminal vesicles assessed as arachodonic acid dependent formation of adenochrome from L-epinephrine at 100 uM; format: protein assay; summary of the method: as §1

inhibition [1] | inhibition [5] | inhibition [7] | Compound | inhibition (INH) [2] | inhibition (INH) [3] | inhibition (INH) [4] | inhibition [6]
30% |  |  | CCCCCCCCN[C@H]1CCC[C@H]1CCCCCCC(=O)O (relative stereo) | 0% | 11% | 50% | 
inactive | < 10% |  | CCCCCCCN[C@H]1CCC[C@@H]1CCCCCCC(=O)O (relative stereo) | 19% | 66% | 100% | inactive
 |  |  | O=C(O)CCCCCC[C@@H]1CCC[C@@H]1NCc1ccccc1 (relative stereo) |  |  |  | inactive
30% |  |  | CCCCCCCCN[C@H]1CCC[C@@H]1CCCCCCC(=O)O (relative stereo) | 0% | 7% | 71% | 
inactive |  |  | CCCCCCCN[C@H]1CCC[C@H]1CCCCCCC(=O)O (relative stereo) | 0% | 11% | 43% | inactive
 |  | inactive | CCCCCNCC[C@@H]1CCC[C@@H]1CCCCCCC(=O)O | 0% | 16% | 91% | inactive
inactive |  |  | O=C(O)CCCCCC[C@H]1CCC[C@@H]1NCc1ccccc1 (relative stereo) | 0% | 0% | 0% | inactive
inactive |  |  | CCCCCCN[C@H]1CCC[C@@H]1CCCCCCC(=O)O (relative stereo) | 0% | 0% | 14% | 
